Source: PubChem (Sanford-Burnham Center for Chemical Genomics)
DNMT1 block: DNMT1 (human) enzyme inhibition; P26358; DNMT1 molecular beacon, Hinp1I cleavage, fluorescence; inhibition (reported as % activation of signal), % at 10 µM; 0.83% of 360,000 active; in the data active means inhibition above about 50%
Target sequence (P26358 504-1616 limits assumed): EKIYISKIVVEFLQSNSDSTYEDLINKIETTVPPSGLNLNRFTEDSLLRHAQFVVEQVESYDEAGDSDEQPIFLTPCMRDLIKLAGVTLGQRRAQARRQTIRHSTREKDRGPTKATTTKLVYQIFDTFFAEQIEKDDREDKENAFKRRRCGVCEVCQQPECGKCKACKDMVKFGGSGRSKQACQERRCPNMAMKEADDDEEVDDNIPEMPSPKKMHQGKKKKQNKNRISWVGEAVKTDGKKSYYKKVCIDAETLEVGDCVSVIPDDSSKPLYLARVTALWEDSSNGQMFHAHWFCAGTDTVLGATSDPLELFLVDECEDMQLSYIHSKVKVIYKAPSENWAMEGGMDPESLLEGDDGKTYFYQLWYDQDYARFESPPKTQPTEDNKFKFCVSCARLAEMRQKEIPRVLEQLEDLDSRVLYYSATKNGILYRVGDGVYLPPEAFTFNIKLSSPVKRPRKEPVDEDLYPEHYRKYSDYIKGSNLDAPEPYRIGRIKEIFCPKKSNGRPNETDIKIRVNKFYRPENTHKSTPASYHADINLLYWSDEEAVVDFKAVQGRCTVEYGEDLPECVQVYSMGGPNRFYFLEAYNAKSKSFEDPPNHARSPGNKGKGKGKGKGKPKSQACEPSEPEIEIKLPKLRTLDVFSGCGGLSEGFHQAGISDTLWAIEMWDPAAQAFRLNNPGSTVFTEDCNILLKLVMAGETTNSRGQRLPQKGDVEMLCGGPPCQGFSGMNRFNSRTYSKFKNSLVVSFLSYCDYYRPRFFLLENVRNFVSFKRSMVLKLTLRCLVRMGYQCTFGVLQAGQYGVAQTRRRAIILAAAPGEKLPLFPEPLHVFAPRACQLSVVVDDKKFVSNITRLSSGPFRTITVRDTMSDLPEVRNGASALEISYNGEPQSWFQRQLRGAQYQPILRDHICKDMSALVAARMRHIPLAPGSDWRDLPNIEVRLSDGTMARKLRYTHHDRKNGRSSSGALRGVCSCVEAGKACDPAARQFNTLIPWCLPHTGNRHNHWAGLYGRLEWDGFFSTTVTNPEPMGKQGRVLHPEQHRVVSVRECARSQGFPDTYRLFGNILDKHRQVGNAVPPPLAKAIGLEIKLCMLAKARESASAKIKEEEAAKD
LMPTP block: blocks human LMPTP phosphatase; P24666; recombinant LMPTP-A, OMFP fluorogenic substrate, fluorescence intensity; inhibition, % at 20 µM; 0.22% of 360,000 active; AID 651560;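 active means compounds that cut the enzyme signal by at least half of the control window in the single-dose screen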
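Test system: LMPTP-A phosphatase enzyme; input: 0.625 nM LMPTP-A final; reagent: OMFP substrate, 400 µM final; compound dosing: 20 µM single dose, 3% DMSO; incubation: 50 min dark incubation at room temperature; measured by: endpoint fluorescence intensity from OMFP dephosphorylation; measure: % inhibition relative to no-enzyme and uninhibited control wells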
Scp-1 inhibitor: Scp-1 (human) phosphatase inhibition; inhibition, % at 20 µM; Q9GZU7; 0.88% of 340,000 active; Recombinant Scp1, phosphopeptide, malachite green phosphate absorbance;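 active means inhibition above about 50% at 20 µM, limit read from the data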
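Material: truncated SCP-1 phosphatase (76-261aa) / Buffer or medium: 50 mM Tris acetate pH 5.5, 0.005% Tween-20, 10 mM MgCl2 / Compound dosing: one concentration, 20 µM, with 1.0% DMSO / Incubation: 45 min room-temperature reaction, 5 min colour, 30 min stabiliser / Detection: colorimetric free-phosphate detection, absorbance 630 nm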
SUMO1-SIM PPI: SUMO1-SIM interaction modulation. P63165. SUMO1 binding to a labelled peptide, TR-FRET, 1 h. inhibition, % at 20 µM. 0.33% of 360,000 active; in the data active means inhibition above about 37%
STEP inh: STEP (human) phosphatase inhibition | P54829 | recombinant STEP, OMFP fluorogenic substrate, fluorescence | inhibition, % at 20 µM | 0.25% of 360,000 active | AID 588621;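 active means inhibition at 20 µM, scaled per plate between control wells, above about 37%, limit read from the data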
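System: isolated STEP enzyme; schedule: 20 min enzyme reaction at room temperature, protected from light; medium: Bis-Tris buffer pH 6.0, 2.5 mM DTT, 0.005% Tween 20; signal: fluorescence, 480/540 nm; dosing: single compound dose of 20 µM, 1% DMSO final; also added: OMFP substrate, 25 µM final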
STEP conf: confirmation of human STEP phosphatase inhibitors; 32% of 520 active; recombinant STEP, OMFP fluorogenic substrate, fluorescence; shares compounds with STEP inh; inhibition, % at 20 µM; call rule not given here
Large screens that a line does not name were inactive (follow-up assays come after a bar, where shown). A selection: hits, their analogues and other compounds. The true share with any hit is near 1.8%.

O=C(Nc1ccc(OC(F)(F)F)cc1)C1CCCN(S(=O)(=O)c2cccnc2)C1 (configuration not stated)	STEP inh 39 | STEP conf inactive
C=CCn1c(=NC(=O)c2cccs2)sc2cccc(OC)c21	none
O=C(NCC1CC1)c1csc([C@@H]2O[C@H](CO)[C@H](O)[C@H](O)[C@H]2O)n1	none (no result: Scp-1 inhibitor)
CC(C)NC(=O)c1ccc(-c2ccc(F)c(F)c2)c2ccoc12	none (no result: Scp-1 inhibitor)
Cc1nn2c(CN(C(=O)COc3ccccc3)c3ccccc3)nnc2c2ccccc12	STEP inh 122 | STEP conf inactive
FC(F)(F)Oc1ccc(NC(=S)NCCCN2CCOCC2)cc1	STEP inh 41 | STEP conf inactive
Nc1nonc1-c1nc2ccccc2n1CC(=O)O	none
Cc1ccc(N(CC(=O)N/N=C/c2cccs2)S(C)(=O)=O)cc1	STEP inh 121 | STEP conf inactive
CCc1ccc(NC(=O)CSc2nc3nc(C)cc(C)n3n2)cc1	none
COc1cccc(NC(=O)N(C)C[C@H]2Oc3cc(Br)ccc3S(=O)(=O)N([C@H](C)CO)C[C@H]2C)c1	none (no result: Scp-1 inhibitor)
CCCc1cc(C(=O)N2CCCC(C(=O)c3cccc4ccccc34)C2)n(C)n1 (configuration not stated)	STEP inh 49 | STEP conf inactive
COc1cc(C)c(NC(=S)Nc2cccc(Cl)c2C)cc1OC	STEP inh 48.2 | STEP conf inactive
CCCCC(=O)Nc1ccc2c(c1)nc(CCN1CCOCC1)n2C	STEP inh 46 | STEP conf inactive
O=C(CSc1nnc(SCc2cccc3ccccc23)s1)N/N=C/c1c[nH]c2ccccc12	none
Cc1cccc(NC(=O)CN(C)C(=O)Cc2ccc(-c3ccccc3)cc2)c1C	none (no result: Scp-1 inhibitor)
CN(C)CCCNCCCCNC(=O)/C=N/O	none
CC1=C(C(=O)OC(C)C)[C@@H](c2ccc(C)o2)NC(=O)N1	STEP inh 120 | STEP conf inactive
CCc1ccc(CNCCNC(=O)c2ccco2)cc1	none
Cc1ccc(S(=O)(=O)N(Cc2ccccc2)Cc2ccco2)cc1	none
CC(=O)Nc1ccc(NC(=O)c2c(-c3ccccc3Cl)noc2C)c(C)c1	none
Oc1ccc(Nc2ccnc3cc(Cl)ccc23)cc1	none
Cc1ccc(C(C)NC(=O)C2CCCC2)cc1C (configuration not stated)	none
O=C(CCN1CCC(c2ccc(Cl)s2)=N1)c1ccc(Cl)s1	STEP inh 58 | STEP conf inactive
O=C(O)C1C2C=CC(C2)C1C(=O)NCc1cccnc1 (configuration not stated)	none
Oc1ccccc1C=NC(c1ccccc1)C(O)c1ccccc1 (configuration not stated)	none
COc1cccc(/C=N/NC(=O)c2c(-c3ccccc3)noc2C)c1OC	none
COc1ccc(C(c2nnnn2C2CCCCC2)N2CCN(C/C=C/c3ccccc3)CC2)cc1 (configuration not stated)	none (no result: Scp-1 inhibitor)
COC(=O)c1ccc(COC(=O)CCc2nc(-c3ccccc3)c(-c3ccccc3)o2)cc1	STEP inh 38 | STEP conf inactive
CCN1/C(=C/c2sc(-c3ccccc3C)c[n+]2C)Sc2ccccc21	none
CC(C)[C@H](NC(=O)N1CC(=O)Nc2ccccc21)C(=O)Nc1nccs1	STEP inh 92 | STEP conf inactive
O=C(/C=C/c1ccc(Br)o1)NC(c1ccccc1)c1ccccc1	none
CC(C)(C)c1ccc(S(=O)(=O)/N=C2\C=C(NS(=O)(=O)c3ccccc3)C(=O)c3ccccc32)cc1	none
Cc1c(C)c2ccc(OCC(=O)Nc3ccc(S(N)(=O)=O)cc3)c(C)c2oc1=O	STEP inh 46.4 | STEP conf 74.3
COc1ccc(N2CCN(c3nc4c(C)cccn4c(=O)c3C=C(C#N)C#N)CC2)cc1	STEP inh 63 | STEP conf inactive
COc1cccc(CNc2nc(NC(C)C)nc3ccsc23)c1OC	none (no result: Scp-1 inhibitor)
COc1cc(Cl)cc(/C=N\NC(=O)c2ccc3c(c2)OCO3)c1O	STEP inh 52 (no result: Scp-1 inhibitor) | STEP conf 84
Cc1nc(Cc2nnc(SCC(=O)Nc3c(C)cccc3C)o2)cs1	none
COCCN(C(=O)C1CC(=O)N(Cc2ccc(C)cc2)C1)c1c(N)n(CC(C)C)c(=O)[nH]c1=O (configuration not stated)	none
CSCCC(NS(=O)(=O)c1ccc(Cl)cc1)C(=O)OCc1c(Cl)cccc1Cl (configuration not stated)	none
Cc1ccc(Cn2c(SCC(=O)Nc3cc(C)on3)nc3ccccc3c2=O)cc1	STEP inh 41 | STEP conf inactive
C=CC[C@@H](CC(=O)N[C@H](CO)Cc1ccccc1)C(=O)NC[C@H](OC(=O)[C@@H](CC=C)Cc1ccc(F)cc1)c1ccccc1	none
S=C1NC2=C(CCCC2=C2SCCS2)C(c2ccccc2)N1 (configuration not stated)	STEP inh 70 | STEP conf 60
O=C(O)C1CC=CCC1C(=O)NCc1ccc(Cl)c(Cl)c1 (configuration not stated)	none
COCCCN1C(=O)C(CC(=O)NCCCN(C)C)CC(C(=O)N2CCOCC2)=C1C (configuration not stated)	none (no result: Scp-1 inhibitor)
CCOCCCNC(=S)NC1CC2CCC(C1)N2Cc1ccccc1 (configuration not stated)	STEP inh 55 | STEP conf inactive
O=C(Nc1nc2nccc(-c3ccccc3)n2n1)c1ccc(F)cc1	STEP inh 52 | STEP conf inactive
O=C(CCC(=O)NCCCc1ccccc1)NCCCc1ccccc1	STEP inh 119 | STEP conf inactive
COc1cc2ccccc2cc1C(=O)NC(=S)Nc1cccc(C(=O)O)c1	STEP inh 42 | STEP conf inactive
O=C(COC(=O)CCc1ccccc1)NC1CCS(=O)(=O)C1 (configuration not stated)	none
Cc1cc2nc(/C=C/c3nc4cc(C)c(C)cc4[nH]3)[nH]c2cc1C	STEP inh 46 | STEP conf inactive
COc1ccc(-c2c(-c3ccc(OC)nc3)c3ccccc3n2C)cc1	none
CCc1cccc(C)c1NC(=S)N(CCCN1CCOCC1)Cc1cccnc1	STEP inh 41 | STEP conf inactive
Cc1c(C(=O)N2C[C@@H](C)O[C@@H](C)C2)oc2c(F)cccc12	none
O=C(Nc1cccc(Cl)c1)Nc1ccc2c(c1)C(=O)OC2	STEP inh 112 | STEP conf inactive
CN1CCc2c(sc(/N=C/c3c[nH]c4ccccc34)c2C(N)=O)C1	LMPTP block 67.3, SUMO1-SIM PPI 91.7, STEP inh 50.7 | STEP conf inactive
CC(C)CNC(=O)C1(C)CCCN1Cc1ccccc1OC(F)F (configuration not stated)	none (no result: Scp-1 inhibitor)
COc1ccc(OC)c(NC(=O)CN(Cc2ccccc2)S(C)(=O)=O)c1	none
CC(=O)Nc1ccc(NC(=O)C(C)OC(=O)CCc2c[nH]c3ccccc23)cc1 (configuration not stated)	none
COc1ccc(OC)c(S(=O)(=O)NC(=O)C2(C)CCN2C(=O)C2(c3ccc(Cl)cc3)CC2)c1 (configuration not stated)	none (no result: Scp-1 inhibitor)
